# The list is not random: actives were taken first. Their share in the collection is about 2%.
# MC4R antagonist: human MC4R antagonism in cAMP assay | P32245 | MC4R-expressing cells, MTII-stimulated cAMP, LANCE TR-FRET | inhibition, % at 6.5 µM | 0.48% of 360,000 active | AID 540295;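 active = inhibition above its plate's cutoff, the mean of tested wells on that plate plus 3 SD, cut at about 29% in these data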
# Target sequence (P32245 whole entry, looked up): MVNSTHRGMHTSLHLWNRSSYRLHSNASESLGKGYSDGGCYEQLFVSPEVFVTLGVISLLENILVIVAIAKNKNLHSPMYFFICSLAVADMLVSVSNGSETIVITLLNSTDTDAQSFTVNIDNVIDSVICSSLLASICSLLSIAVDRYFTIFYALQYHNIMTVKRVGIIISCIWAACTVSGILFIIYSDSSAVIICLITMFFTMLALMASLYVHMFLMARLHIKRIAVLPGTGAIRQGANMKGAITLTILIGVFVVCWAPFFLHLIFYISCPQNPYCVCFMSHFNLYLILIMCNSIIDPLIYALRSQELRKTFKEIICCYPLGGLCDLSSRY
#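 system = U2OS cells with stable human MC4R expression | also added = Melanotan II challenge after compound preincubation | dosing = one concentration, 6.5 µM nominal | incubation = compound 30 min, challenge 1 h, detection 1 h | measured by = TR-FRET with Eu-cAMP and labeled anti-cAMP, 671 nm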
# UPR XBP1 act: adaptive UPR (XBP1) activation. AID 463104. 0.33% of 330,000 active. activation, % at 20 µM. CHO-XBP1 luciferase reporter, IRE1-XBP1 UPR activation, luminescence; percent of tunicamycin response, DMSO as zero;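 active = versus positive control, 20 µM dose yields 30% or more activation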
#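 Material: CHO-XBP1 cells stably carrying IRE1-XBP1-driven luciferase reporter | Medium: F12 with 10% serum | Compound dosing: 20 µM single concentration, DMSO 1% | Incubation: Overnight seeding at 37 °C, 6 h compound treatment at 37 °C | Detection: Steady-Glo luminescence read | Read-out basis: % activation of reporter signal versus tunicamycin and DMSO controls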
# A1 inh: inhibitors of the anti-apoptotic protein A1, read as caspase activation. MEF A1-2A-BIM cells, Caspase-Glo 3/7 luminescence, 3 h; percent of clofoctol response, vehicle zero. caspase activation, % (test concentration not listed). 0.066% of 330,000 active;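 active = over half of replicate activation scores above 10%, or exactly half above 10 with the replicate mean above 10; inconclusive = replicate mean below 10 yet half the replicates above 10; inactive = over half of replicates below 10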
# MC4R ag barr: activates human MC4R beta-arrestin recruitment; 0.98% of 360,000 active; activation, % at 8.9 µM; U2OS MC4R beta-arrestin complementation, luminescence; percent of melanotan II response, DMSO zero; P32245;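 active = activation above a per-plate cutoff, the mean activation of sample wells on that plate plus 3 SD, cut at about 8% in these data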
# CHOP UPR activ: apoptotic UPR (CHOP) activation; CHO-CHOP luciferase reporter, luminescence; percent of tunicamycin response over DMSO baseline; 0.34% of 330,000 active; activation, % at 10 µM;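 active = at 10 µM dose, activation of 40% or more, normalized to positive control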
#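 System: CHO-CHOP luciferase reporter cell line; amount: 500 cells/well; buffer or medium: F12 medium containing 10% fetal bovine serum; incubation: 6 h compound exposure at 37 °C after overnight seeding; measured by: luciferase luminescence after 10 min with Steady-Glo reagent; evaluation: % reporter activation, DMSO baseline versus tunicamycin full activation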
# U2OS cAMP counter: U2OS forskolin cAMP inhibition counter-screen. shares compounds with MC4R antagonist. parental U2OS, LANCE TR-FRET. inhibition, % at 6.5 µM. 26% of 1,600 active;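 active = mean inhibition over triplicates above the low-control well mean plus 3 SD, set per campaign, cut at about 13% in these data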;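 note: signal is single emission at 671 nm which falls as cellular cAMP rises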
# MC4R cAMP antag: human MC4R cAMP antagonism confirmation | shares compounds with MC4R antagonist | MC4R-expressing cells, MTII-stimulated cAMP, TR-FRET | inhibition, % at 6.5 µM | 27% of 1,600 active | AID 602195; in the data active = inhibition above about 29%
# Numbers stand for hits; . = inactive; ? = inconclusive; / = no result shown; ! = a repeat was not active.
SMILES,MC4R antagonist,UPR XBP1 act,A1 inh,MC4R ag barr,CHOP UPR activ,U2OS cAMP counter,MC4R cAMP antag
O=C1C(F)=CC(COC(c2ccccc2)(c2ccccc2)c2ccccc2)OC1n1cc(F)c(=O)[nH]c1=O (centres undefined),29,/,/,.,/,.,.
COc1cc(-c2nnc(Sc3ccc(C(F)(F)F)cc3[N+](=O)[O-])o2)cc(OC)c1OC,29,.,.,.,.,.,.
CC(C)C[C@@H](CO)NS(=O)(=O)c1c(F)cccc1F,.,/,/,.,/,/,/
COc1ccc(CNC(=O)CCS(=O)(=O)c2ccc3nc(C)sc3c2)cc1,.,/,/,.,/,/,/
Cc1ccc(S(=O)(=O)NCC(=O)OCc2nnc(-c3ccccc3)o2)cc1,30,.,.,.,.,.,.
CCC(=O)N(c1nnc(SC(C)C(=O)Nc2ccc(N3CCOCC3)cc2)s1)C1CC1 (centres undefined),.,/,/,.,/,/,/
CCn1c(C)cc(C(=O)CSc2nnc(C3CC3)n2C2CC2)c1C,.,/,/,.,/,/,/
CC(C)(C)C1CCc2c(sc(NC(=O)C3CC=CCC3C(=O)O)c2C#N)C1 (centres undefined),29,.,.,.,.,.,.
CC(C)(C)c1nc(SCC(=O)NC2CCCC2)c2ccccc2n1,29,.,.,.,.,.,.
C=C(C)C1CC=C(C)/C(=N/NC(=O)COc2ccccc2Cl)C1 (centres undefined),33,.,.,.,.,.,.
Cc1ccc(-c2cc(C(=O)O)c3cc(Br)ccc3n2)s1,36.3,.,.,.,.,16.3,30.9!
S=c1[nH]nc(-c2ccccn2)n1/N=C/c1ccc(-c2ccccc2Br)o1,94,/,/,.,/,58,126
CC(O)C(NS(=O)(=O)c1ccc(Cl)cc1)C(=O)OCC(=O)c1ccc2c(c1)NC(=O)CO2 (centres undefined),.,/,/,.,/,/,/
O=c1onc(-c2ccccc2)c2ccccc12,.,.,.,.,.,/,/
CCn1c(C(=O)O)c(CC(=O)Nc2ccc(Br)cc2C)c2ccccc21,29,.,.,.,.,.,.
O=C(Nc1sc2c(c1C(=O)NCC1CCCO1)CCCC2)c1cccs1 (centres undefined),31,.,.,.,.,.,.
COC(=O)C[C@H]1C[C@H]2c3cc(NC(=O)C4CCC4)ccc3O[C@H]2[C@H](CO)O1,.,/,/,.,/,/,/
CC1=CC2=NC(=O)/C(=C\c3cc(C)n(-c4ccc(F)cc4)c3C)C(=N)N2O1,.,.,.,.,.,/,/
O=C(CCN1CCCCC1)c1cccc(Cl)c1,.,/,/,.,/,/,/
CCN(C[C@H]1N[C@@](Cc2ccccc2)(C(=O)OC)[C@H]2C(=O)N(Cc3ccccc3)C(=O)[C@@H]12)S(=O)(=O)c1ccc(C(F)(F)F)cc1,38,.,/,.,.,.,.
Oc1nc(Nc2ccccc2)sc1/C=C1\C=Nc2ccccc21,.,.,.,.,.,/,/
O=C1NC(=O)C2C3OC(C(Br)C3Br)C12 (centres undefined),.,/,/,.,/,/,/
O=C(CSc1nnc(-c2n[nH]c3ccccc23)n1-c1ccccc1)Nc1cccc(Cl)c1,.,.,.,.,.,/,/
O=C(C[C@H]1C[C@@H]2c3cc(NC(=O)c4cccnc4)ccc3O[C@@H]2[C@H](CO)O1)NCc1ccncc1,.,/,/,.,/,/,/
CCOC(=O)c1cc(OCC)c2c(ccc3cc(OC)ccc32)n1,.,/,/,.,/,/,/
CCc1ccc(C(C(=O)NCc2ccc(F)cc2)N(C(=O)c2csnn2)C2CC2)cc1 (centres undefined),29,.,.,.,.,.,.
O=C(Nc1cccc(S(=O)(=O)NC2=NCCC2)c1)c1cn(-c2ccccc2)nc1-c1ccc(F)cc1,29,.,.,.,.,.,.
COc1ccc(OC(=O)N2C/C(=C/c3ccccc3)C(=O)/C(=C\c3ccccc3)C2)cc1,33.0,/,/,.,/,15.0,.
CCN1CCN(C(=O)c2cc(S(=O)(=O)Nc3ccc(S(C)(=O)=O)cc3)ccc2Cl)CC1,30,.,.,.,.,.,.

# Assay outcomes: PubChem BioAssay, several laboratories
